iPSC survival up: increases survival of single human iPS cells; hiPSC single-cell survival, ATPlite luminescence; 100% = ROCK inhibitor wells, 0% = DMSO; survival enhancement, % at 20 µM; hit rate 0.044% among 360,000; in the data active = survival enhancement above about 18%;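 note: cells exposed to compounds for 16 hours before the ATP read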
Cardio protect: protects H9c2 cardiomyocytes from peroxide injury; H2O2 injury protection, ATPLite, 2 h; protection from H2O2 cell death, % at 20 µM; hit rate 0.63% among 360,000; AID 588492;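 active = compounds giving at least 50% protection of heart cells from peroxide-induced death in the single-dose screen, raw or plate-pattern-corrected value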
CRFR2-BP ag: agonists of human CRF-binding protein/CRF-R2 receptor complex. HEK293 CRF-R2/CRF-BP, calcium dye fluorescence (FLIPR); percent of saturating CRF peptide response. activation, % at 13.2 µM. hit rate 0.46% among 350,000. AID 588473;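 active = activation of at least 50%, plus an integration ratio under a set limit after plate pattern correction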
beta cell repl: MIN6 beta-cell proliferation induction | MIN6 cells proliferation, ATPlite luminescence, 48 h; cells starved in 0.2% serum; 100% = growth in 10% serum | proliferation, % at 10 µM | hit rate 0.29% among 330,000;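 active = compounds whose signal lies at least 3.5 SD above the mean of all wells on their plate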
UCH37 DUB inh: inhibitors of human deubiquitinating enzyme UCH37; Q9Y5K5; purified proteasome/UCH37, Ub-AMC cleavage fluorescence; inhibition, % (test concentration not listed); hit rate 0.33% among 330,000; AID 588478;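 active = mean inhibition over replicate wells above about 20%, limit read from the data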
Target sequence (Q9Y5K5 whole entry, looked up): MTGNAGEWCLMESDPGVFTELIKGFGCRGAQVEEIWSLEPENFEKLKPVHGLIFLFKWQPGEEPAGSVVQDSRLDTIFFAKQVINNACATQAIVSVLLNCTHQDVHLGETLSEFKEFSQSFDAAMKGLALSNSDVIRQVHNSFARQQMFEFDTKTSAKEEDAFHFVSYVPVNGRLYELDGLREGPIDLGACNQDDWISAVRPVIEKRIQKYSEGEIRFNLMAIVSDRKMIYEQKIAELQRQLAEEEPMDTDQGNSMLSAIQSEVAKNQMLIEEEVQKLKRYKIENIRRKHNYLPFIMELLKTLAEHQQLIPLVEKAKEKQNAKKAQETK
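Material: human UCH37 enzyme supplied as purified proteasome complex / Amount: 0.15 nM proteasome as dispensed / Buffer or medium: pH 7.4 Tris-HCl (50 mM) with ovalbumin, ATP-MgCl2, DTT / Times: preincubation 30 min, reaction 25 min, room temperature / Technique: AMC fluorescence from Ub-AMC cleavage, excitation 355 nm, emission 460 nm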
CRFBP-R2 block: CRF-BP/CRF-R2 complex antagonism | inhibition, % at 11.8 µM | HEK293 CRF-R2/CRF-BP, CRF-induced calcium fluorescence | hit rate 0.59% among 350,000;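 active = inhibition of the ligand-induced calcium signal above about 50% at the single tested concentration, limit read from the data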
Each line names hits and unclear results; the compound was inactive in the other large screens. Only some compounds are listed: those with a hit (about 2.1% of all), similar ones and a draw of the others.

CCN1CCN(C(=O)CS(=O)Cc2nc(-c3cccc(C)c3)oc2C)CC1 (stereo unspecified)	none
CC(=O)Nc1ccc(S(=O)(=O)N(C)CC(=O)NN=Cc2ccncc2)cc1	none (no result: iPSC survival up, Cardio protect, CRFR2-BP ag, beta cell repl, CRFBP-R2 block)
CC(=NNC(=O)C1CC1)c1ccc(Cl)cc1	none (no result: iPSC survival up, Cardio protect, CRFR2-BP ag, beta cell repl, CRFBP-R2 block)
COc1ccc(-c2cc(C(=O)N3CCN(c4ccccc4)CC3)c3ccccc3n2)cc1OC	Cardio protect 54.3
O=C(O)c1ccccc1N=NC(=NNc1cc(S(=O)(=O)O)ccc1O)c1ccccc1	none (no result: iPSC survival up, Cardio protect, CRFR2-BP ag, beta cell repl, CRFBP-R2 block)
Cc1ccc(C=NNc2cc(C)nc(NCc3ccccc3)n2)cc1	none (no result: iPSC survival up, Cardio protect, CRFR2-BP ag, beta cell repl, CRFBP-R2 block)
CON=Cc1c(C(=O)OC)nn(-c2ccccc2)c1Cl	none (no result: iPSC survival up, Cardio protect, CRFR2-BP ag, beta cell repl, CRFBP-R2 block)
CC(=O)Nc1ccc(N2C(=O)c3cccc4c(O)ccc(c34)C2=O)cc1	CRFR2-BP ag 200.7
Cc1ccc(S(=O)(=O)c2c(N)n(Cc3ccco3)c3nc4ccccc4nc23)cc1	none
CC(OC(=O)Cc1n[nH]c(=O)c2ccccc12)C(=O)Nc1ccc(Cl)cn1 (stereo unspecified)	Cardio protect 58.1
COCCn1cnc2c(c1=O)c1nc3ccccc3nc1n2/N=C/c1ccc(OC)c(OC)c1	Cardio protect 51 (no result: UCH37 DUB inh)
C/C(=N\NC(=O)c1ccncc1)c1cc2ccccc2oc1=O	none (no result: UCH37 DUB inh)
COc1ccccc1CC1S/C(=N/N=Cc2ccco2)NC1=O (stereo unspecified)	none (no result: iPSC survival up, Cardio protect, CRFR2-BP ag, beta cell repl, CRFBP-R2 block)
CC1=NOC(=O)/C1=C\c1ccc(-c2ccccc2Br)o1	CRFR2-BP ag 50.7 (no result: beta cell repl)
COc1ccccc1/C=N/n1c(N)c(C(=O)NC2CCCCC2)c2nc3ccccc3nc21	none (no result: beta cell repl, UCH37 DUB inh)
CC(=O)c1sc(NN=Cc2cccc([N+](=O)[O-])c2)nc1C	none (no result: iPSC survival up, Cardio protect, CRFR2-BP ag, beta cell repl, CRFBP-R2 block)
COc1cccc(/C=N/NC(=O)c2ccncc2)c1OC(=O)c1ccc(Br)cc1	Cardio protect 55 (no result: UCH37 DUB inh)
NC(=S)NN=C1CCSc2ccc(Cl)cc21	none (no result: iPSC survival up, Cardio protect, CRFR2-BP ag, beta cell repl, CRFBP-R2 block)
CCOC(=O)C1=C(COC(=O)c2ccc([N+](=O)[O-])o2)NC(=O)NC1C (stereo unspecified)	Cardio protect 61, UCH37 DUB inh 21
Cc1cccc(S(=O)(=O)c2c(N)n(Cc3ccco3)c3nc4ccccc4nc23)c1	CRFR2-BP ag 96.9
O=C(NN1C(=O)/C(=C\c2cccnc2)SC1=S)C(c1ccccc1)c1ccccc1	Cardio protect 60
C[C@H]1O[C@@H](O[C@H]2CC[C@@]3(C)C(CC[C@]4(C)C3C=C[C@]35OC[C@@]6(CCC(C)(C)C[C@H]63)[C@@H](O)C[C@]54C)[C@]2(C)CO)[C@H](O)[C@@H](O[C@@H]2O[C@H](CO)[C@@H](O)[C@H](O)[C@H]2O)[C@H]1O (stereo partly specified)	CRFR2-BP ag 87
C[C@@H](NC(=O)/C(C#N)=C/c1ccc(O)c(O)c1)c1ccccc1	Cardio protect 61.7
Cc1cc(N=NC(=O)c2ccccc2O)c2ccccc2c1O	CRFBP-R2 block 51
CCN(CC)c1ccc(/C=C/c2nc3ccccc3s2)cc1	none (no result: iPSC survival up, Cardio protect, CRFR2-BP ag, UCH37 DUB inh, CRFBP-R2 block)
CCOc1ccc(-n2c(SCc3ccc(C#N)cc3)nnc2-c2cccnc2)cc1	none
CCOC(=O)Cc1cc(=O)[nH]c(N=C(NC(=O)c2ccccc2)Nc2ccccc2C(F)(F)F)n1	none (no result: iPSC survival up, Cardio protect, CRFR2-BP ag, beta cell repl, CRFBP-R2 block)
C/C(C=NNC(=O)Cn1nnnc1N)=C/c1ccc(C(C)C)cc1	none (no result: iPSC survival up, Cardio protect, CRFR2-BP ag, beta cell repl, CRFBP-R2 block)
CCC1=[N+]([O-])C(C)(C(C)=NO)N(O)C1(C)C (stereo unspecified)	none (no result: iPSC survival up, Cardio protect, CRFR2-BP ag, beta cell repl, CRFBP-R2 block)
CC1(c2nnc(Cc3ccccc3)o2)CC(c2c(Cl)cccc2Cl)=NO1 (stereo unspecified)	none
COc1cccc(C=NNC(=O)c2c(C)nc3ccc(Br)cn23)c1O	UCH37 DUB inh 46 (no result: iPSC survival up, Cardio protect, CRFR2-BP ag, beta cell repl, CRFBP-R2 block)
Cn1c(O)c(N=NC(=O)c2ccccc2O)c2ccccc21	none
O=C(Cc1ccc([N+](=O)[O-])cc1)NN=Cc1cccs1	none (no result: iPSC survival up, Cardio protect, CRFR2-BP ag, beta cell repl, CRFBP-R2 block)
O=C(CCn1cnc(-c2ccccc2)c1-c1ccccc1)N/N=C/c1ccc(O)cc1	none (no result: UCH37 DUB inh)
CC1(c2nnc(Cc3ccccc3)o2)CC(c2ccc(Cl)cc2)=NO1 (stereo unspecified)	UCH37 DUB inh 28.0
Cc1ccc2nc3c(cc(C(=O)NCc4ccco4)c(=N)n3C3CCCC3)c(=O)n2c1	none (no result: CRFR2-BP ag, UCH37 DUB inh, CRFBP-R2 block)
CC(OC(=O)Cc1ccsc1)C(=O)Nc1ccc(Cl)cn1 (stereo unspecified)	none
Cc1ccccc1C=c1sc(=CC(=O)C(C)(C)C)[nH]c1=O	none (no result: iPSC survival up, Cardio protect, CRFR2-BP ag, beta cell repl, CRFBP-R2 block)
Cc1nn(-c2cccc([N+](=O)[O-])c2)c(N)c1-c1ccccc1	CRFBP-R2 block 56.5
Cc1ccc(-n2cccn2)c(CN2CCCC(C(=O)c3ccc4c(c3)OCO4)C2)c1 (stereo unspecified)	none
O=C(Nc1ccccc1)c1nc[nH]c1C(=O)NCCNC(=O)c1[nH]cnc1C(=O)Nc1ccccc1	Cardio protect 52.0
Cc1cc(NC(=O)c2ccccc2)n(-c2nc3ccccc3[nH]2)n1	none
Cc1ccc(C=NN(Cc2ccccc2)c2ccccc2)o1	none (no result: iPSC survival up, Cardio protect, CRFR2-BP ag, beta cell repl, CRFBP-R2 block)
COc1ccc(CCNC(=O)C(=O)NCC2CCCN2S(=O)(=O)c2ccccc2)cc1OC (stereo unspecified)	Cardio protect 74
COC(=O)c1cn(NC(=O)c2ccc(F)cc2)c(=O)c2ccccc12	CRFBP-R2 block 104.7
CCCSc1cc(NCCOC(=O)CCC)c([N+](=O)[O-])c2nonc12	none
O=C(CNC(=O)/C(=C\c1ccc(F)cc1)NC(=O)c1ccccc1)OCc1ccccc1	UCH37 DUB inh 27.5
CC(C)NC(=O)c1cc2cc([N+](=O)[O-])ccc2s1	none
CCOc1cccc(-c2c(C(=O)NN=Cc3cccnc3)nnn2-c2nonc2N)c1	none (no result: iPSC survival up, Cardio protect, CRFR2-BP ag, beta cell repl, CRFBP-R2 block)
O=c1[nH]c(/C=C/c2cccc3ccccc23)nc2ccccc12	none
CC(C)N1CCc2c(sc(NC(=O)Cc3ccccc3)c2C(N)=O)C1	none
COc1ccc2ccccc2c1C=NNC(=O)c1cccc(C)c1	none (no result: iPSC survival up, Cardio protect, CRFR2-BP ag, beta cell repl, CRFBP-R2 block)
NS(=O)(=O)c1ccc(N=Cc2c(O)n(-c3nccs3)c(=O)c3ccccc23)cc1	Cardio protect 51.6
COc1cccc(/C=N\NC(=O)C2C(=O)NCC2c2ccccc2)c1O (stereo unspecified)	Cardio protect 72 (no result: UCH37 DUB inh)
C#CCOCCOCCOCCNc1nc(N2CCN(C(=O)CCCCCCCCCCNC(=O)Cn3cc(CCCCCN)nn3)CC2)nc(N2CCN(C(=O)CCCCCCCCCCNC(=O)[C@H]([C@@H](C)CC)n3cc(CCCCCN)nn3)CC2)n1	CRFR2-BP ag 89.2 (no result: UCH37 DUB inh)
N#CCCn1cc(C=NO)c(-c2ccc(-c3ccccc3)cc2)n1	none (no result: iPSC survival up, Cardio protect, CRFR2-BP ag, beta cell repl, CRFBP-R2 block)
C[C@@H](NC(=O)c1nc[nH]c1C(=O)NCC(=O)OCc1ccccc1)c1ccccc1	Cardio protect 92.4
COc1ccc(N/C=C(\C#N)c2nc3ccccc3n2C)c(OC)c1	Cardio protect 50
